# Results taken from ChEMBL document CHEMBL1759935, “Pharmacokinetic optimisation of novel indole-2-carboxamide cannabinoid CB1 antagonists” (Bioorg Med Chem Lett, 2011).
# What was measured:
# Cannabinoid receptor 1 [1] = biological target: T1, Cannabinoid receptor 1 (Homo sapiens, UniProt P21554); assay: Antagonist activity against human CB1 receptor; format: functional
# [2] = Intrinsic clearance in human liver microsomes in presence of UGT; format: ADME, Microsome
# Procedure, shortened: (§1)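 UGT pathway: human gut or liver microsomes at 0.5 mg protein/mL with 2 mM UDPGA, alamethicin and 1 mM MgCl2, pH 7.1. Compound depletion measured by LC–MS/MS in duplicate time-course incubations; intrinsic clearance expressed per mg protein.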
# [3] = Intrinsic clearance in human gut microsomes in presence of UGT; format: ADME, Microsome; procedure, shortened: as §1
# [4] = Intrinsic clearance in human gut microsomes in presence of NADPH; format: ADME, Microsome
# Procedure, shortened: (§2)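 Pooled human microsomes (gut or liver) at 0.5 mg protein/mL with 1 mM NADPH, pH 7.4 (P450 pathway). Compound loss followed by LC–MS/MS in duplicate time-course incubations; intrinsic clearance given per mg protein.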
# [5] = Intrinsic clearance in human liver microsomes in presence of NADPH; format: ADME, Microsome; procedure, shortened: as §2
# Mus musculus [6] = assay: Inhibition of WIN55212-2-induced hypothermia in po dosed mouse assessed as change in rectal temperature administered 15 mins before WIN55212-2 challenge measured after 75 mins; format: functional; conditions: read-out: ID50 (the source's name)
# Procedure, shortened: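 Antagonist or vehicle (5% mulgofen in saline, 10 mL/kg) given orally 75 min before rectal temperature reading. WIN 55,212-2 mesylate (10 mL/kg) given sc 60 min before the reading, at its time of maximal hypothermia. Metal probe with vaseline inserted about 1.5 cm; highest temperature stable for 10 s recorded. ID50 reported with confidence interval.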
# Cannabinoid receptor 2 = Cannabinoid receptor 2 (Homo sapiens, UniProt P34972); assay: Displacement of [3H]CP55940 from human recombinant CB2 receptor expressed in Sf9 cells
# Procedure, shortened: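 Competition binding against [3H]CP55,940 on membranes from Sf9 cells expressing recombinant human CB2 receptor; run at least in duplicate.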
# Canis familiaris = organism: Canis familiaris; assay: Clearance in dog; format: ADME, organism-based, Canis lupus familiaris; conditions: in vivo
# [7] = Intrinsic clearance in rat liver microsomes in presence of NADPH; format: ADME, Microsome
# Procedure, shortened: (§3)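 P450 pathway: compound depletion in duplicate time-course incubations of microsomes at 0.5 mg protein/mL with 1 mM NADPH, pH 7.4. Liver microsomes prepared in-house; small intestinal microsomes purchased. Loss measured by LC–MS/MS; CL_int expressed per mg microsomal protein.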
# [8] = Intrinsic clearance in dog liver microsomes in presence of UGT; format: ADME, Canis lupus familiaris, Microsome
# Procedure, shortened: (§4)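 UGT pathway: compound loss in duplicate time-course incubations of liver (prepared in-house) or small intestinal microsomes at 0.5 mg protein/mL, with 2 mM UDPGA, alamethicin and 1 mM MgCl₂ at pH 7.1. Detection by LC–MS/MS; CL_int expressed per mg microsomal protein.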
# [9] = Intrinsic clearance in dog liver microsomes in presence of NADPH; format: ADME, Canis lupus familiaris, Microsome; procedure, shortened: as §3
# Mus musculus [10] = organism: Mus musculus; assay: Clearance in mouse; format: ADME, organism-based; conditions: in vivo
# Rattus norvegicus = organism: Rattus norvegicus; assay: Clearance in rat; format: ADME, organism-based; conditions: in vivo
# [11] = Intrinsic clearance in rat liver microsomes in presence of UGT; format: ADME, Microsome; procedure, shortened: as §4
# [12] = Bioavailability in mouse; format: ADME, organism-based; conditions: in vivo
# [13] = Intrinsic clearance in mouse gut microsomes in presence of UGT; format: ADME, Microsome; procedure, shortened: as §4
# [14] = Intrinsic clearance in mouse liver microsomes in presence of NADPH; format: ADME, Microsome; procedure, shortened: as §3
# [15] = Intrinsic clearance in dog gut microsomes in presence of UGT; format: ADME, Canis lupus familiaris, Microsome; procedure, shortened: as §4
# Cannabinoid receptor 1 [16] = biological target: T1, Cannabinoid receptor 1; assay: biochemical; format: cell-based, CHO
# [17] = Intrinsic clearance in mouse liver microsomes in presence of UGT; format: ADME, Microsome; procedure, shortened: as §4
# [18] = Intrinsic clearance in rat gut microsomes in presence of NADPH; format: ADME, Microsome; procedure, shortened: as §3
# [19] = Bioavailability in dog; format: ADME, organism-based, Canis lupus familiaris; conditions: in vivo
# [20] = Intrinsic clearance in mouse gut microsomes in presence of NADPH; format: ADME, Microsome; procedure, shortened: as §3
# [21] = Intrinsic clearance in rat gut microsomes in presence of UGT; format: ADME, Microsome; procedure, shortened: as §4
# [22] = Intrinsic clearance in dog gut microsomes in presence of NADPH; format: ADME, Canis lupus familiaris, Microsome; procedure, shortened: as §3
# [23] = Bioavailability in rat; format: ADME, organism-based; conditions: in vivo
# T1 sequence (P21554 whole entry): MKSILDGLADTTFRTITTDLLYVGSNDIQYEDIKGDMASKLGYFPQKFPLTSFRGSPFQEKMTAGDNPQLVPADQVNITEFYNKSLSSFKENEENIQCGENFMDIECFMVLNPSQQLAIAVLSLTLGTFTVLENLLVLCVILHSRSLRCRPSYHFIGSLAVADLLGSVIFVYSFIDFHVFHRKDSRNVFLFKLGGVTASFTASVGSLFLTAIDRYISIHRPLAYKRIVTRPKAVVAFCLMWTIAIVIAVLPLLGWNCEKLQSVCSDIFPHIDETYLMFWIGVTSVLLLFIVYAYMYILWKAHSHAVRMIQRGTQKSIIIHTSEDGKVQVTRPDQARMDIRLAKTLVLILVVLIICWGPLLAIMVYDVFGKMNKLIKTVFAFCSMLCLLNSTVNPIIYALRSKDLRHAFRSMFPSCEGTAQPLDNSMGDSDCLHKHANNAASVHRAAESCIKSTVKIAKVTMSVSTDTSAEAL
# Chain of Cannabinoid receptor 2 (P34972 whole entry): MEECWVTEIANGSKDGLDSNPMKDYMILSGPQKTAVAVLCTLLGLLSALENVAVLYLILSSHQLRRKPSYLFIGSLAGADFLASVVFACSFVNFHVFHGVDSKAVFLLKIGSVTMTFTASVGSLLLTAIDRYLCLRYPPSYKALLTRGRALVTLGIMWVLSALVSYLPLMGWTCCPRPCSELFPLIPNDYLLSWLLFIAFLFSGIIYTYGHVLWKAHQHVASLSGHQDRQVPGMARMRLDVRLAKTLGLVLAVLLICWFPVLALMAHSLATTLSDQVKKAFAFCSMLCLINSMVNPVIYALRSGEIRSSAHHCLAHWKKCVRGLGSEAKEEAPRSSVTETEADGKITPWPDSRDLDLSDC
smiles,measurement,setting,value
CCOc1ccc(OC(F)(F)F)cc1Cn1c(C(=O)NCC(C)(C)CO)cc2cc(C#N)ccc21,IC50,Cannabinoid receptor 1 [1],8.32 nM
same,microsomal CLint,[2],20 µL/min/mg
same,microsomal CLint,[3],103 µL/min/mg
same,microsomal CLint,[4],< 6 µL/min/mg
same,microsomal CLint,[5],103 µL/min/mg
CC(C)(CO)CNC(=O)c1cc2cc(C#N)ccc2n1Cc1cc(Cl)cc(Cl)c1,IC50,Cannabinoid receptor 1 [1],5.37 nM
same,microsomal CLint,[2],22 µL/min/mg
same,microsomal CLint,[3],98 µL/min/mg
same,microsomal CLint,[4],< 6 µL/min/mg
same,microsomal CLint,[5],103 µL/min/mg
CC(O)C1(CNC(=O)c2cc3cc(C#N)ccc3n2Cc2cccc(OC(F)(F)F)c2)CCCC1 (stereo not given),IC50,Cannabinoid receptor 1 [1],5.13 nM
same,microsomal CLint,[2],9 µL/min/mg
same,microsomal CLint,[3],< 6 µL/min/mg
same,microsomal CLint,[4],99 µL/min/mg
same,microsomal CLint,[5],505 µL/min/mg
COc1ccc(OC(F)(F)F)cc1Cn1c(C(=O)NCC2(CO)CC2)cc2cc(C#N)ccc21,IC50,Cannabinoid receptor 1 [1],5.13 nM
same,microsomal CLint,[2],18 µL/min/mg
same,microsomal CLint,[3],51 µL/min/mg
same,microsomal CLint,[4],< 6 µL/min/mg
same,microsomal CLint,[5],139 µL/min/mg
Cc1c(C(=O)NN2CCCCC2)nn(-c2ccc(Cl)cc2Cl)c1-c1ccc(Cl)cc1 [RIMONABANT],microsomal CLint,[2],< 6 µL/min/mg
same,microsomal CLint,[3],< 6 µL/min/mg
same,ED50,Mus musculus [6],1.29 µmol/kg
same,microsomal CLint,[4],< 6 µL/min/mg
same,microsomal CLint,[5],69 µL/min/mg
COc1ccc(OC(F)(F)F)cc1Cn1c(C(=O)NCC(C)(C)CO)cc2cc(C#N)ccc21,Ki,Cannabinoid receptor 2,> 10000 nM
same,clearance,Canis familiaris,7 mL/min/kg
same,microsomal CLint,[7],69 µL/min/mg
same,microsomal CLint,[8],7 µL/min/mg
same,IC50,Cannabinoid receptor 1 [1],1.17 nM
same,microsomal CLint,[2],31 µL/min/mg
same,microsomal CLint,[9],< 6 µL/min/mg
same,microsomal CLint,[3],68 µL/min/mg
same,clearance,Mus musculus [10],17 mL/min/kg
same,clearance,Rattus norvegicus,104 mL/min/kg
same,microsomal CLint,[11],191 µL/min/mg
same,bioavailability,[12],30%
same,microsomal CLint,[13],< 6 µL/min/mg
same,microsomal CLint,[14],45 µL/min/mg
same,microsomal CLint,[15],< 6 µL/min/mg
same,ED50,Mus musculus [6],0.88 µmol/kg
same,Ki,Cannabinoid receptor 1 [16],0.398 nM
same,microsomal CLint,[17],< 6 µL/min/mg
same,microsomal CLint,[18],< 6 µL/min/mg
same,bioavailability,[19],67%
same,microsomal CLint,[20],< 6 µL/min/mg
same,microsomal CLint,[21],< 6 µL/min/mg
same,microsomal CLint,[22],< 6 µL/min/mg
same,microsomal CLint,[4],< 6 µL/min/mg
same,microsomal CLint,[5],69 µL/min/mg
same,bioavailability,[23],8%
N#Cc1ccc2c(c1)cc(C(=O)NCCC1(O)CCC1)n2Cc1cccc(OC(F)(F)F)c1,IC50,Cannabinoid receptor 1 [1],2.63 nM
same,microsomal CLint,[2],< 6 µL/min/mg
same,microsomal CLint,[3],< 6 µL/min/mg
same,microsomal CLint,[4],< 6 µL/min/mg
same,microsomal CLint,[5],78 µL/min/mg
CCCOc1cccc(Cn2c(C(=O)NCC(C)(C)CO)cc3cc(C#N)ccc32)c1,IC50,Cannabinoid receptor 1 [1],1.55 nM
same,microsomal CLint,[2],10 µL/min/mg
same,microsomal CLint,[3],45 µL/min/mg
same,microsomal CLint,[4],13 µL/min/mg
same,microsomal CLint,[5],156 µL/min/mg
COc1ccc(C(F)(F)F)cc1Cn1c(C(=O)NCC(C)(C)O)cc2cc(C#N)ccc21,IC50,Cannabinoid receptor 1 [1],11.5 nM
same,microsomal CLint,[2],< 6 µL/min/mg
same,microsomal CLint,[3],< 6 µL/min/mg
same,ED50,Mus musculus [6],> 10 µmol/kg
same,Ki,Cannabinoid receptor 1 [16],7.59 nM
same,microsomal CLint,[4],< 6 µL/min/mg
same,microsomal CLint,[5],7 µL/min/mg
COc1ccc(Br)cc1Cn1c(C(=O)NCCCO)cc2cc(C#N)ccc21,IC50,Cannabinoid receptor 1 [1],9.33 nM
same,microsomal CLint,[2],< 6 µL/min/mg
same,microsomal CLint,[3],< 6 µL/min/mg
same,microsomal CLint,[4],< 6 µL/min/mg
same,microsomal CLint,[5],41 µL/min/mg
COc1ccc(C(F)(F)F)cc1Cn1c(C(=O)NCCC2(O)CCC2)cc2cc(C#N)ccc21,IC50,Cannabinoid receptor 1 [1],1.48 nM
same,microsomal CLint,[2],< 6 µL/min/mg
same,microsomal CLint,[3],< 6 µL/min/mg
same,microsomal CLint,[4],< 6 µL/min/mg
same,microsomal CLint,[5],88 µL/min/mg
Cc1ccc(Cl)cc1Cn1c(C(=O)NCC(C)(C)CO)cc2cc(C#N)ccc21,IC50,Cannabinoid receptor 1 [1],0.575 nM
same,microsomal CLint,[2],23 µL/min/mg
same,microsomal CLint,[3],124 µL/min/mg
same,microsomal CLint,[4],< 6 µL/min/mg
same,microsomal CLint,[5],119 µL/min/mg
CC(C)(O)CCNC(=O)c1cc2cc(C#N)ccc2n1Cc1cccc(OC(F)(F)F)c1,IC50,Cannabinoid receptor 1 [1],13.5 nM
same,microsomal CLint,[2],< 6 µL/min/mg
same,microsomal CLint,[3],9 µL/min/mg
same,ED50,Mus musculus [6],9.67 µmol/kg
same,Ki,Cannabinoid receptor 1 [16],5.01 nM
same,microsomal CLint,[4],< 6 µL/min/mg
same,microsomal CLint,[5],9 µL/min/mg
N#Cc1ccc2c(c1)cc(C(=O)NCCC(O)C(F)(F)F)n2Cc1cccc(OC(F)(F)F)c1 (stereo not given),IC50,Cannabinoid receptor 1 [1],8.13 nM
same,microsomal CLint,[2],31 µL/min/mg
same,microsomal CLint,[3],< 6 µL/min/mg
same,microsomal CLint,[4],26 µL/min/mg
same,microsomal CLint,[5],59 µL/min/mg
